From PubChem
T cruzi growth – blocks T. cruzi growth in NIH3T3 culture | T. cruzi beta-gal in NIH3T3, GalScreen luminescence, 90 h | inhibition, % at 8.34 µM | actives 5.9% (n = 77,000);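 active = mean inhibition above about 93%, with at least 55% of replicates each passing it, limit read from the data, passing the limit was not always enough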
IDH1 R132H inh – blocks human IDH1 R132H reductase activity. O75874. diaphorase/resazurin fluorescence, 60 min. inhibition, % at 10 µM. actives 0.18% (n = 70,000). AID 624101; in the data active = inhibition above about 34%
Target sequence (O75874 whole entry R132H): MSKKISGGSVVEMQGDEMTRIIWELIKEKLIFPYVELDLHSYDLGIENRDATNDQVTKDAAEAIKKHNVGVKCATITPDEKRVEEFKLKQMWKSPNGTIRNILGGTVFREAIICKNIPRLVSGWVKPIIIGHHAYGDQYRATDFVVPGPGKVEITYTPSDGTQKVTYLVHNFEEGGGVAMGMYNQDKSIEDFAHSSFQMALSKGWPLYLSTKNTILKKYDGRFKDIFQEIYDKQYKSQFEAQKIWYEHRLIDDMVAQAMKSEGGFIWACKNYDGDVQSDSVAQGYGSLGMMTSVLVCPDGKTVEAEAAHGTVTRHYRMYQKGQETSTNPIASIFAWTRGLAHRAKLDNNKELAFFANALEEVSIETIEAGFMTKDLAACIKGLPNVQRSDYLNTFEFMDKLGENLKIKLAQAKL
Pf Dd2 inh – P. falciparum Dd2 growth inhibition | SYBR Green, 72 h; active compounds read low | activity change, % at 10 µM | actives 2.3% (n = 94,000); in the data active = activity change below about -80%
KDM4C inh – KDM4C (human) demethylase inhibition | Q9H3R0 | GST-KDM4C 2-372, H3K9me3 peptide, LANCE TR-FRET | inhibition, % at 12.5 µM | actives 0.15% (n = 96,000) | AID 720574;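 active = mean replicate inhibition above about 25%, with at least 55% of replicates also reaching it, limit read from the data, passing the limit was not always enough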
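Material: GST-tagged GASC-1 (JMJD2C) catalytic fragment, aa 2-372. Input: enzyme final amount 10 nM. Medium: HEPES buffer, pH 7.5, plus ascorbate. Reagent: H3K9me3 peptide substrate, Fe(II), 2-oxoglutarate. Doses: single dose. Times: reaction 30 min RT, detection step 1 h RT. Measured by: LANCE TR-FRET. Evaluation: Fall in 671/618 emission ratio as inhibition.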
Of the large screens only hits and unclear results are named; the others gave an inactive call. The list is not random: actives were taken first. Their share in the collection is about 5.9%.

C[C@@H]1CN([C@@H](C)CO)C(=O)c2cc(NC(=O)Nc3cccc4ccccc34)ccc2O[C@@H](C)CCCCO[C@@H]1CN(C)CC1CCCCC1	Pf Dd2 inh -88
C/C=C/c1ccc2c(c1)O[C@@H](CN(C)CCC)[C@@H](C)CN([C@H](C)CO)S2(=O)=O	IDH1 R132H inh 53, KDM4C inh 38
O=C(C1CCCC1)N1CCCCN2[C@H](CO)[C@@H](c3ccc(C#CC4(O)CCCC4)cc3)[C@@H]2C1	none (no result: IDH1 R132H inh, KDM4C inh)
COc1ccc(-c2ccccc2[C@H]2[C@@H](C#N)N(C(=O)NC3CCCCC3)[C@H]2CO)cc1	Pf Dd2 inh -90 (no result: T cruzi growth, IDH1 R132H inh)
COc1ccc(CN(C)C[C@H]2OCCCC[C@H](C)Oc3ccc(NC(=O)Nc4ccc(OC)cc4)cc3C(=O)N([C@H](C)CO)C[C@@H]2C)cc1	none (no result: IDH1 R132H inh)
COCC(=O)N1CC[C@@H]2[C@H]1c1cc(C#Cc3ccc(OC)cc3)ccc1N[C@@H]2CO	none (no result: IDH1 R132H inh)
Cc1ccc(S(=O)(=O)Nc2ccc3c(c2)C(=O)N([C@@H](C)CO)C[C@@H](C)[C@@H](CN(C)Cc2ccc4c(c2)OCO4)OCCCC[C@@H](C)O3)cc1	none
COc1ccc(NC(=O)N(C)C[C@@H]2OCc3ccccc3-c3c(n(C)c4ccccc34)C(=O)N([C@@H](C)CO)C[C@@H]2C)c(OC)c1	Pf Dd2 inh -83
COc1ccc2c3c(n(C)c2c1)[C@H](CO)N(Cc1ccc(F)cc1)CC31CCN(CC2CC2)CC1	Pf Dd2 inh -84 (no result: T cruzi growth, IDH1 R132H inh)
CN(C)c1ccc2c(c1)[C@H]1C[C@@H](CC(=O)NCc3ccccc3)O[C@@H](CO)[C@H]1O2	KDM4C inh 40
N#C[C@@H]1[C@@H](c2ccccc2-c2ccccc2F)[C@H](CO)N1C(=O)C1CC1	Pf Dd2 inh -88 (no result: T cruzi growth, IDH1 R132H inh)
Cc1ccc(S(=O)(=O)N(C)C[C@H]2OCCCC[C@@H](C)Oc3ccc(NC(=O)C4CCCCC4)cc3C(=O)N([C@@H](C)CO)C[C@@H]2C)cc1	none (no result: IDH1 R132H inh)
C[C@H]1CN([C@@H](C)CO)C(=O)c2c(c3ccccc3n2C)-c2ccccc2CO[C@@H]1CN(C)C(=O)Cc1ccccc1	Pf Dd2 inh -91 (no result: IDH1 R132H inh)
C[C@H](O)C#Cc1ccc2c(c1)O[C@@H](CN(C)Cc1ccccn1)[C@H](C)CN([C@@H](C)CO)S2(=O)=O	none (no result: IDH1 R132H inh)
COCCNC(=O)C[C@@H]1C[C@H]2c3cc(NC(=O)Nc4ccc(F)cc4)ccc3O[C@H]2[C@@H](CO)O1	none
C[C@@H]1CN([C@@H](C)CO)C(=O)c2cc(NC(=O)Nc3ccccc3)ccc2O[C@@H](C)CCCCO[C@@H]1CN(C)S(=O)(=O)c1ccc(Cl)cc1	Pf Dd2 inh -87.4
C[C@H](CO)N1C[C@H](C)[C@@H](CN(C)CC2CCCCC2)Oc2ccc(NS(=O)(=O)c3ccc(Cl)cc3)cc2C1=O	none (no result: IDH1 R132H inh)
COCC(=O)N(C)C[C@@H]1Oc2ncc(C#Cc3ccccc3)cc2C(=O)N([C@H](C)CO)C[C@H]1C	none
COc1ccc(-c2nc(Nc3nc(C)cc(C)n3)n[nH]2)cc1OC	none (no result: T cruzi growth, Pf Dd2 inh, KDM4C inh)
C[C@@H]1CCCCO[C@@H](CN(C)Cc2ccc(C(=O)Nc3ccccc3N)cc2)[C@@H](C)CN([C@H](C)CO)C(=O)c2cc(NC(=O)c3ccncc3)ccc2O1	Pf Dd2 inh -85.5 (no result: T cruzi growth)
Cc1ccc(S(=O)(=O)Nc2ccc3c(c2)C(=O)N([C@H](C)CO)C[C@@H](C)[C@@H](CN(C)S(=O)(=O)c2ccc(F)cc2)OCCCC[C@@H](C)O3)cc1	none (no result: T cruzi growth, IDH1 R132H inh)
COc1ccc(CN(C)C[C@@H]2OCCCC[C@@H](C)Oc3ccc(NS(=O)(=O)c4ccccc4)cc3C(=O)N([C@H](C)CO)C[C@@H]2C)cc1	none (no result: IDH1 R132H inh)
COc1ccc(S(=O)(=O)N(C)C[C@@H]2OCCCC[C@H](C)Oc3ccc(NC(=O)c4ccccc4)cc3C(=O)N([C@@H](C)CO)C[C@H]2C)cc1	Pf Dd2 inh -84
C[C@@H]1CN([C@H](C)CO)C(=O)c2cccc(NC(=O)Nc3ccc(C(F)(F)F)cc3)c2O[C@@H]1CN(C)Cc1ccc(C(=O)Nc2ccccc2N)cc1	Pf Dd2 inh -90 (no result: T cruzi growth, IDH1 R132H inh)
Cc1noc(C)c1S(=O)(=O)Nc1ccc2c(c1)C(=O)N([C@@H](C)CO)C[C@@H](C)[C@H](CN(C)Cc1ccc(C(F)(F)F)cc1)OCCCC[C@H](C)O2	none
C[C@@H]1CCCCO[C@@H](CN(C)Cc2ccc(C(=O)Nc3ccccc3N)cc2)[C@@H](C)CN([C@H](C)CO)C(=O)c2cc(NC(=O)c3ccccc3)ccc2O1	Pf Dd2 inh -83.7 (no result: T cruzi growth)
O=C(CN1CCOCC1)N1CCCCN2[C@@H](CO)[C@H](c3ccc(C#Cc4ccccc4)cc3)[C@@H]2C1	none (no result: IDH1 R132H inh)
C[C@H]1CN([C@@H](C)CO)C(=O)Cc2cc(NC(=O)C3CCCCC3)ccc2O[C@@H]1CN(C)Cc1ccc(C(=O)Nc2ccccc2N)cc1	Pf Dd2 inh -87.7 (no result: T cruzi growth)
C/C=C/c1ccc2c(c1)O[C@@H](CN(C)C(=O)c1ccccc1F)[C@H](C)CN([C@@H](C)CO)S2(=O)=O	none
C[C@H](CO)N1C[C@H](C)[C@H](CN(C)C(=O)Nc2ccc(F)cc2)Oc2ncc(-c3cccc(C(F)(F)F)c3)cc2C1=O	T cruzi growth 109.2
